According to ChEMBL document CHEMBL5674880 (PLoS One, 2018):

Legend:
[1] = target: Histone-lysine N-methyltransferase SMYD3 (Homo sapiens, UniProt Q9H7B4); experiment: Inhibition of SMYD3 (unknown origin)
[2] = tested on: HepG2; experiment: Antiproliferative activity against human HepG2 cells; type: functional, cell-based
[3] = tested on: DMS-53; experiment: Antiproliferative activity against human DMS-53 expressing wild-type KRAS; type: functional, cell-based
How it was run: (§1)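 Proliferation of human lung cancer cell lines (NSCLC and others) with KRAS mutant or wild-type status. Compound was tested at concentrations up to 25 µM.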

[4] = tested on: A549; experiment: Antiproliferative activity against human A549 cells expressing KRAS G12S mutant; type: functional, cell-based; how it was run: as §1
[5] = tested on: NCI-H23; experiment: Antiproliferative activity against human NCI-H23 cells expressing KRAS G12C mutant; type: functional, cell-based; how it was run: as §1
[6] = tested on: NCI-H441; experiment: Antiproliferative activity against human NCI-H441 cells expressing KRAS G12V mutant; type: functional, cell-based; how it was run: as §1
[7] = tested on: NCI-H2122; experiment: Antiproliferative activity against human NCI-H2122 cells expressing KRAS G12C mutant; type: functional, cell-based; how it was run: as §1
[8] = tested on: SK-LU-1; experiment: Antiproliferative activity against human SK-LU-1 cells expressing KRAS G12D mutant; type: functional, cell-based
[9] = tested on: COR-L105; experiment: Antiproliferative activity against human COR-L105 cells expressing wild-type KRAS; type: functional, cell-based; how it was run: as §1
[10] = tested on: SW1573; experiment: Antiproliferative activity against human SW1573 cells expressing KRAS G12C mutant; type: functional, cell-based
[11] = tested on: SHP77; experiment: Antiproliferative activity against human SHP77 cells expressing KRAS G12V mutant; type: functional, cell-based
[12] = tested on: DMS-153; experiment: Antiproliferative activity against human DMS-153 cells expressing wild-type KRAS; type: functional, cell-based; how it was run: as §1
[13] = tested on: COR-L88; experiment: Antiproliferative activity against human COR-L88 cells expressing wild-type KRAS; type: functional, cell-based; how it was run: as §1
[14] = tested on: NCI-H2029; experiment: Antiproliferative activity against human NCI-H2029 cells expressing wild-type KRAS; type: functional, cell-based; how it was run: as §1
[15] = tested on: NCI-H2081; experiment: Antiproliferative activity against human NCI-H2081 cells expressing wild-type KRAS; type: functional, cell-based; how it was run: as §1
[16] = tested on: 5637; experiment: Antiproliferative activity against human 5637 cells in 2D growth culture; type: functional, cell-based
How it was run: (§2)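 2D monolayer proliferation screen across the 240-line Eurofins Oncopanel of human cancer cell lines (mycoplasma-negative, STR-verified). Compound was titrated to a highest tested concentration of 25 μM. Values are the mean of three replicates.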

[17] = Antiproliferative activity against human A7 cells in 2D growth culture; type: functional, cell-based; how it was run: as §2
[18] = tested on: AGS; experiment: Antiproliferative activity against human AGS cells in 2D growth culture; type: functional, cell-based; how it was run: as §2
[19] = Antiproliferative activity against human BC1 cells in 2D growth culture; type: functional, cell-based; how it was run: as §2
[20] = Antiproliferative activity against human SK-N-BE(2)-C cells in 2D growth culture; type: functional, cell-based
How it was run: (§3)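 2D monolayer culture in the Eurofins Oncopanel of 240 cancer cell lines (mycoplasma negative, STR verified). Compound dosed across a concentration series with a top concentration of 25 μM. Each value is the mean of three replicates.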

[21] = tested on: C32; experiment: Antiproliferative activity against human C32 cells in 2D growth culture; type: functional, cell-based; how it was run: as §2
[22] = Antiproliferative activity against human C4-1 cells in 2D growth culture; type: functional, cell-based; how it was run: as §2
[23] = tested on: DB; experiment: Antiproliferative activity against human DB cells in 2D growth culture; type: functional, cell-based; how it was run: as §2
[24] = tested on: DK-MG; experiment: Antiproliferative activity against human DK-MG cells in 2D growth culture; type: functional, cell-based; how it was run: as §2
[25] = tested on: DOHH-2; experiment: Antiproliferative activity against human DOHH-2 cells in 2D growth culture; type: functional, cell-based; how it was run: as §2
[26] = tested on: EB-3; experiment: Antiproliferative activity against human EB-3 cells in 2D growth culture; type: functional, cell-based; how it was run: as §2
[27] = tested on: EM-2; experiment: Antiproliferative activity against human EM-2 cells in 2D growth culture; type: functional, cell-based; how it was run: as §2
[28] = tested on: ES-2; experiment: Antiproliferative activity against human ES-2 cells in 2D growth culture; type: functional, cell-based; how it was run: as §2
[29] = tested on: H4; experiment: Antiproliferative activity against human H4 cells in 2D growth culture; type: functional, cell-based; how it was run: as §2
[30] = tested on: HLE; experiment: Antiproliferative activity against human HLE cells in 2D growth culture; type: functional, cell-based; how it was run: as §2
[31] = Antiproliferative activity against human HLF cells in 2D growth culture; type: functional, cell-based; how it was run: as §2
[32] = tested on: HOS; experiment: Antiproliferative activity against human HOS cells in 2D growth culture; type: functional, cell-based; how it was run: as §2
[33] = tested on: Hs 766; experiment: Antiproliferative activity against human Hs 766T cells in 2D growth culture; type: functional, cell-based; how it was run: as §2
[34] = tested on: HT; experiment: Antiproliferative activity against human HT cells in 2D growth culture; type: functional, cell-based; how it was run: as §2
[35] = tested on: HT-3; experiment: Antiproliferative activity against human HT-3 cells in 2D growth culture; type: functional, cell-based; how it was run: as §2
[36] = tested on: J82; experiment: Antiproliferative activity against human J82 cells in 2D growth culture; type: functional, cell-based; how it was run: as §2
[37] = tested on: JAR; experiment: Antiproliferative activity against human JAR cells in 2D growth culture; type: functional, cell-based; how it was run: as §2
[38] = tested on: KLE; experiment: Antiproliferative activity against human KLE cells in 2D growth culture; type: functional, cell-based; how it was run: as §2
[39] = Antiproliferative activity against human MT-3 cells in 2D growth culture; type: functional, cell-based; how it was run: as §2
[40] = tested on: MX1; experiment: Antiproliferative activity against human MX1 cells in 2D growth culture; type: functional, cell-based; how it was run: as §2
[41] = tested on: PC-3; experiment: Antiproliferative activity against human PC-3 cells in 2D growth culture; type: functional, cell-based; how it was run: as §2
[42] = tested on: RD; experiment: Antiproliferative activity against human RD cells in 2D growth culture; type: functional, cell-based; how it was run: as §2
[43] = tested on: RKO; experiment: Antiproliferative activity against human RKO cells in 2D growth culture; type: functional, cell-based; how it was run: as §2
[44] = tested on: SH-4; experiment: Antiproliferative activity against human SH-4 cells in 2D growth culture; type: functional, cell-based; how it was run: as §3
[45] = tested on: SR; experiment: Antiproliferative activity against human SR cells in 2D growth culture; type: functional, cell-based; how it was run: as §3
[46] = tested on: T-24; experiment: Antiproliferative activity against human T24 cells in 2D growth culture; type: functional, cell-based; how it was run: as §3
[47] = tested on: U-266; experiment: Antiproliferative activity against human U266B1 cells in 2D growth culture; type: functional, cell-based; how it was run: as §3
[48] = tested on: Y79; experiment: Antiproliferative activity against human Y79 cells in 2D growth culture; type: functional, cell-based; how it was run: as §3
[49] = tested on: 5637; experiment: Antiproliferative activity against human 5637 cells in 3D growth culture; type: functional, cell-based
How it was run: (§4)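 3D proliferation in the Eurofins Oncopanel, with a panel of 140 human cancer cell lines grown in Matrigel. The highest concentration tested was 25 μM. Each value is the mean of three replicates.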

[50] = Antiproliferative activity against human SK-N-BE(2)-C cells in 3D growth culture; type: functional, cell-based
How it was run: (§5)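 3D growth in matrigel, within a 140-cell-line panel of the Eurofins Oncopanel (mycoplasma negative, STR verified). Compound dosed across a concentration series with a top concentration of 25 μM. Each value is the mean of three replicates.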

[51] = tested on: C32; experiment: Antiproliferative activity against human C32 cells in 3D growth culture; type: functional, cell-based; how it was run: as §4
[52] = Antiproliferative activity against human C4-1 cells in 3D growth culture; type: functional, cell-based; how it was run: as §4
[53] = tested on: ES-2; experiment: Antiproliferative activity against human ES2 cells in 3D growth culture; type: functional, cell-based; how it was run: as §4
[54] = Antiproliferative activity against human HLF cells in 3D growth culture; type: functional, cell-based; how it was run: as §4
[55] = tested on: Hs 766; experiment: Antiproliferative activity against human Hs766T cells in 3D growth culture; type: functional, cell-based; how it was run: as §4
[56] = tested on: HT-3; experiment: Antiproliferative activity against human HT-3 cells in 3D growth culture; type: functional, cell-based; how it was run: as §4
[57] = tested on: J82; experiment: Antiproliferative activity against human J82 cells in 3D growth culture; type: functional, cell-based; how it was run: as §4
[58] = tested on: JAR; experiment: Antiproliferative activity against human JAR cells in 3D growth culture; type: functional, cell-based; how it was run: as §4
[59] = Antiproliferative activity against human MT-3 cells in 3D growth culture; type: functional, cell-based; how it was run: as §4
[60] = tested on: PC-3; experiment: Antiproliferative activity against human PC-3 cells in 3D growth culture; type: functional, cell-based; how it was run: as §4
[61] = tested on: RD; experiment: Antiproliferative activity against human RD cells in 3D growth culture; type: functional, cell-based; how it was run: as §4
[62] = tested on: RKO; experiment: Antiproliferative activity against human RKO cells in 3D growth culture; type: functional, cell-based; how it was run: as §5
[63] = tested on: SH-4; experiment: Antiproliferative activity against human SH-4 cells in 3D growth culture; type: functional, cell-based; how it was run: as §5
[64] = tested on: Y79; experiment: Antiproliferative activity against human Y79 cells in 3D growth culture; type: functional, cell-based; how it was run: as §5

Histone-lysine N-methyltransferase SMYD3, sequence (Q9H7B4 whole entry): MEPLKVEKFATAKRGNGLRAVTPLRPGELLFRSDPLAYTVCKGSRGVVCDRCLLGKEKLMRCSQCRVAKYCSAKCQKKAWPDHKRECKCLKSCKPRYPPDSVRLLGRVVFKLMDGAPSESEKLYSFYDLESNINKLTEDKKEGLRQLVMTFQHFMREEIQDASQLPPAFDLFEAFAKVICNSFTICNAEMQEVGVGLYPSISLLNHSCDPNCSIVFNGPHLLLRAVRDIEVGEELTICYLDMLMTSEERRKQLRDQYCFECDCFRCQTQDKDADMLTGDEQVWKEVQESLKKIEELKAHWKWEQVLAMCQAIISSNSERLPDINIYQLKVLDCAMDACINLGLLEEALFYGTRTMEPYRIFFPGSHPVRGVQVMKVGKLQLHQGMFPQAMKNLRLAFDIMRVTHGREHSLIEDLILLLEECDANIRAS

SMILES: O=C1Cc2cc(C(=O)N[C@H]3C[C@H]4CC[C@@H](C3)N4S(=O)(=O)CC3CCN(CCCC(F)(F)F)CC3)c(Cl)cc2N1
- IC50 [1]: 0.005 µM

SMILES: N[C@H]1CC[C@H](S(=O)(=O)N2[C@@H]3CC[C@H]2C[C@@H](NC(=O)c2cc(C4CC4)on2)C3)CC1
- IC50 [2]: > 40 µM
- IC50 [3]: > 20 µM
- IC50 [4]: > 20 µM
- IC50 [5]: > 20 µM
- IC50 [6]: > 20 µM
- IC50 [7]: > 20 µM
- IC50 [8]: > 20 µM
- IC50 [9]: > 20 µM
- IC50 [10]: > 20 µM
- IC50 [11]: > 20 µM
- IC50 [12]: > 20 µM
- IC50 [13]: > 20 µM
- IC50 [14]: > 20 µM
- IC50 [15]: > 20 µM
- IC50 [16]: > 25 µM
- IC50 [17]: > 25 µM
- IC50 [18]: > 25 µM
- IC50 [19]: > 25 µM
- IC50 [20]: > 25 µM
- IC50 [21]: > 25 µM
- IC50 [22]: > 25 µM
- IC50 [23]: > 25 µM
- IC50 [24]: > 25 µM
- IC50 [25]: > 25 µM
- IC50 [26]: > 25 µM
- IC50 [27]: > 25 µM
- IC50 [28]: > 25 µM
- IC50 [29]: > 25 µM
- IC50 [30]: > 25 µM
- IC50 [31]: > 25 µM
- IC50 [32]: > 25 µM
- IC50 [33]: > 25 µM
- IC50 [34]: > 25 µM
- IC50 [35]: > 25 µM
- IC50 [36]: > 25 µM
- IC50 [37]: > 25 µM
- IC50 [38]: > 25 µM
- IC50 [39]: > 25 µM
- IC50 [40]: > 25 µM
- IC50 [41]: > 25 µM
- IC50 [42]: > 25 µM
- IC50 [43]: > 25 µM
- IC50 [44]: > 25 µM
- IC50 [45]: > 25 µM
- IC50 [46]: > 25 µM
- IC50 [47]: > 25 µM
- IC50 [48]: > 25 µM
- IC50 [49]: > 25 µM
- IC50 [50]: > 25 µM
- IC50 [51]: > 25 µM
- IC50 [52]: > 25 µM
- IC50 [53]: > 25 µM
- IC50 [54]: > 25 µM
- IC50 [55]: > 25 µM
- IC50 [56]: > 25 µM
- IC50 [57]: > 25 µM
- IC50 [58]: > 25 µM
- IC50 [59]: > 25 µM
- IC50 [60]: > 25 µM
- IC50 [61]: > 25 µM
- IC50 [62]: > 25 µM
- IC50 [63]: > 25 µM
- IC50 [64]: > 25 µM
